The list is not random: actives were taken first. Their share in the collection is about 4.7%.
RGS4 pot = RGS4 potentiation or activation; HEK293 M3R/inducible RGS4, carbachol calcium flux Fluo4; active compounds read low; B-score at 10 µM; 310,000 compounds, 0.92% hits;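 active means B-score of the integrated calcium signal more than 4 SD below the library mean, with starting fluorescence not abnormally high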;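 further: negative B-score means reduced calcium response which marks RGS4 activation or potentiation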
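Reagent: ECmax carbachol challenge; Test system: M3R-expressing HEK293 line, RGS4 induced by doxycycline; Schedule: overnight RGS4 induction, 30 min dye load 37 °C, 20 min compound RT; Detection: calcium dye Fluo4 fluorescence; Read-out: Agonist-evoked peak-minus-minimum fluorescence over baseline, integrated ratio, B score.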
MrgX1 PAM = human MrgX1 positive allosteric modulation, primary screen. Q96LB2. MrgX1-HEK293, Fluo-4 calcium flux, FDSS; active compounds read high. B-score at 10 µM. 310,000 compounds, 0.63% hits;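 active means plate-corrected calcium response at least 3 library SD above typical, normal starting fluorescence, not activating the receptor alone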;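 further: compound read alongside a low EC10 to EC30 dose of BAM8-22 agonist; peak minus trough fluorescence over baseline measured at the second addition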
MrgX1 antag = blocks BAM8-22 activation of human MrgX1 receptor | MRGX1-HEK293 calcium flux, Fluo-4, BAM8-22 antagonism; active compounds read low | B-score at 10 µM | 310,000 compounds, 1.3% hits;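 active means calcium-response B-score plate-corrected more than 3 library SD below zero, starting fluorescence within 5 deviations, no agonist response on first addition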;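 further: peak minus trough fluorescence over baseline after final BAM8-22 challenge near maximal dose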
KCC2 mod = modulates chloride dependent transport by human KCC2. AID 1456. Q9H2X9. KCC2 cells, thallium flux FluoZin-2 fluorescence. B-score of Tl+ flux slope (higher = more flux/activation; lower = inhibition) at 10 µM. 190,000 compounds, 2.2% hits;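 active means thallium flux slope and its plate-corrected score both differing from the plate sample mean at a set confidence after two filtering rounds, in either direction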;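 further: slope of fluorescence scaled to starting intensity during 10 to 20 s after thallium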
Target sequence (Q9H2X9 whole entry, looked up): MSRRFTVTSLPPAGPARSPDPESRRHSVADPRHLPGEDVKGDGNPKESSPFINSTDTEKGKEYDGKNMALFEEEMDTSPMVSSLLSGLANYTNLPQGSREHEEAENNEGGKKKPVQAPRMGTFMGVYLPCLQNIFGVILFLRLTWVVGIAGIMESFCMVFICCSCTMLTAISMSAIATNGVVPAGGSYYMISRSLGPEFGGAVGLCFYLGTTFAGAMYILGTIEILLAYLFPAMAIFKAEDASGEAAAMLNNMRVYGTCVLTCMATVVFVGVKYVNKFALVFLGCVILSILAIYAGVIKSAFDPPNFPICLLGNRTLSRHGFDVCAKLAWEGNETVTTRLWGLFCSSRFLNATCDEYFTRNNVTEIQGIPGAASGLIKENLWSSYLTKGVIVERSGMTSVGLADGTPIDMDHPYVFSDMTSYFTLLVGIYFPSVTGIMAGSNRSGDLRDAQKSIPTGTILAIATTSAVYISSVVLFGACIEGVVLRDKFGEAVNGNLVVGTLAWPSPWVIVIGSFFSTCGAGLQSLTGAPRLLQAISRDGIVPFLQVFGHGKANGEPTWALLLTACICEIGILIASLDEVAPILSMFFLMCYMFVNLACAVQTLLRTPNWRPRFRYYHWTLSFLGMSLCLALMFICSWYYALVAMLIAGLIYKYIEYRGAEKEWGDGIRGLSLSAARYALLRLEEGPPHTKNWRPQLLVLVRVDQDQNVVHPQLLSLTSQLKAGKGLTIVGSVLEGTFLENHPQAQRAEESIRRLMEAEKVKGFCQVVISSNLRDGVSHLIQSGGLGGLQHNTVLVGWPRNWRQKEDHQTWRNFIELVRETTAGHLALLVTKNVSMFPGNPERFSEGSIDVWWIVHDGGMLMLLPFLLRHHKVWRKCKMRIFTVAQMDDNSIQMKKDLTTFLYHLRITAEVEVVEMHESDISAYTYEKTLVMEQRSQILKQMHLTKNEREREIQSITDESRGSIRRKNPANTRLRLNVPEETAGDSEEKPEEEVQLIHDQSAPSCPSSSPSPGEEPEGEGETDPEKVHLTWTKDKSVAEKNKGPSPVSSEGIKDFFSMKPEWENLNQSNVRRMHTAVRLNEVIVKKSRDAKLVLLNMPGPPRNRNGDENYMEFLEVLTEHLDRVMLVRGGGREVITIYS
RGS4 inh = human RGS4 inhibition; 310,000 compounds, 0.45% hits; HEK293 M3R/RGS4 inducible, Fluo-4 calcium flux; active compounds read high; triggered by carbachol at its EC20; B-score at 10 µM; P49798;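 active means B-score, a plate-corrected calcium signal, over three deviations above library mean, with baseline fluorescence within five deviations of library mean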;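 further: RGS4 expression induced by doxycycline in cells with stable M3 receptor; B-score is computed from the integrated fluorescence ratio over baseline after carbachol; higher B-score means a larger calcium signal and so more RGS4 inhibition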
MrgX1 agonist = activates human MrgX1 receptor signaling | Q96LB2 | MrgX1-HEK293 cells, Fluo-4 calcium fluorescence, agonist mode; active compounds read high | B-score at 10 µM | 310,000 compounds, 0.44% hits | AID 588627;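 active means calcium response B-score plate-corrected fluorescence ratio at least 3 library SD, with starting fluorescence B-score inside 5 SD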
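Assay system: stable human MrgX1 HEK293 cell line. Quantity: 15,000 cells per well. Schedule: cells plated overnight, dye loaded 0.5 h 37 °C, 0.5 h room temperature. Detection: Fluo-4 NW calcium-flux fluorescence, kinetic read. Read-out basis: peak-minus-minimum fluorescence over baseline, converted to B scores. Control set: positive and negative control wells on each plate.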
RGS4 inh valid = validation of RGS4 inhibitors; shares compounds with RGS4 inh; HEK293 M3R/RGS4, carbachol calcium Fluo-4 fluorescence; carbachol added at its EC20; 0 = buffer wells, 100 = carbachol control; calcium response, % at 10 µM; 1,700 compounds, 65% hits;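 active means duplicate-averaged calcium response above the buffer-only control mean plus 5 SD of those controls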;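 further: integrated fluorescence ratio F max minus min over baseline F0; higher response in RGS4-induced cells means RGS4 inhibition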
RGS4 uninduced = non-induced cell nonspecific activity of RGS4 inhibitors | shares compounds with RGS4 inh | HEK293 M3R non-induced, carbachol calcium Fluo-4; submaximal (EC20) carbachol stimulus; buffer wells 0%, carbachol control wells 100% | activity (percent), % at 10 µM | 1,900 compounds, 20% hits; call rule not given here;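 further: RGS4 induction absent so cells express M3R without RGS4; higher means more calcium signal and flags a non-specific hit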
RGS4 inh ctr2 = signal in non-induced cells without carbachol, RGS4 inhibitor counter-screen | shares compounds with RGS4 inh | HEK293 M3R/RGS4 non-induced, Fluo-4 calcium, no carbachol; normalised: buffer wells 0%, carbachol wells 100% | calcium response (agonist-mode artifact), % at 10 µM | 1,900 compounds, 22% hits | AID 493001;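 active means duplicate-averaged calcium rise in uninduced cells above buffer wells' mean plus 5 SD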
An asterisk follows results filed as active; i = inactive; x = no result shown.

SMILES	RGS4 pot	MrgX1 PAM	MrgX1 antag	KCC2 mod	RGS4 inh	MrgX1 agonist	RGS4 inh valid	RGS4 uninduced	RGS4 inh ctr2
CCN1CCN(C(=O)CCc2nnc(CCc3ccc(OC)cc3)o2)[C@@H](C)C1=O	i	i	i	x	i	i	x	x	x
CSCCC(NS(=O)(=O)c1ccc(C)cc1)C(=O)NC1CCCCC1 (configuration not stated)	i	i	i	-0.144	i	i	i	i	i
COc1ccc(N2C(=O)CC(Sc3ncn[nH]3)C2=O)c(OC)c1 (configuration not stated)	i	i	i	-0.542	12.4*	i	21.5%*	i	i
COc1ccc(Cl)cc1Nc1nc(N)c2ccccc2n1	i	i	i	x	i	i	x	x	x
O=C(c1ccc(F)cc1)N1CCN(S(=O)(=O)c2ccc(Br)cc2)CC1	i	i	i	x	i	i	x	x	x
CSc1nc(N(C)CCO)c2sc3nc(-c4ccco4)c4c(c3c2n1)CCC4	i	i	i	0.467	4.9*	i	i	i	10.5%*
Fc1ccc(-c2csc(Nc3ccccn3)n2)c(F)c1	i	i	i	x	i	i	x	x	x
O=C(NCC1CCCO1)c1nc2c(nnn2Cc2ccc(F)cc2)c(=O)[nH]1 (configuration not stated)	i	i	i	-2.21	i	i	x	x	x
Cc1ccc(NC(=O)CCOc2ccccc2C)cc1C	i	i	i	x	i	i	x	x	x
CC1(C)Cc2ccccc2-c2nc(NCCO)n(-c3ccccc3)c(=O)c21	i	i	i	-0.318	i	i	x	x	x
Cc1ccc(C)c(Cn2nnc3c(=O)[nH]c(C4CCCN(S(=O)(=O)Cc5ccccc5)C4)nc32)c1 (configuration not stated)	i	i	i	x	i	i	x	x	x
CC1=C(C(=O)c2ccccc2)C(c2cccc([N+](=O)[O-])c2)NC(=S)N1 (configuration not stated)	i	i	i	0.711	10.4*	i	23.0%*	33.0%*	i
O=C(N=C1SC2CS(=O)(=O)CC2N1c1ccc(Cl)c(Cl)c1)C1CCCO1 (configuration not stated)	i	i	i	x	i	i	x	x	x
COc1ccc(S(=O)(=O)NC(CCSC)C(=O)NC2CCCCC2)cc1 (configuration not stated)	i	i	i	0.101	5.15*	i	i	i	i
C=CCOc1ccc(/C=C/C(=O)OCC(=O)N(C)C2CCS(=O)(=O)C2)cc1 (configuration not stated)	i	i	i	x	i	i	x	x	x
N#C/C(=C\c1cccc(O)c1)C(=O)N1CCCCC1	i	i	i	x	6.32*	i	8.0%*	i	9.0%*
O=S(=O)(NC1CCCCC1Oc1ccccc1)c1ccccc1 (configuration not stated)	i	i	i	-0.0532	i	i	x	x	x
COc1cc(OC)c(NC(=S)Nc2cccc(C(C)=O)c2)cc1Cl	i	i	i	-0.698	i	i	x	x	x
O=C(NCCc1ccc(F)cc1)c1ccc(NS(=O)(=O)c2ccc3[nH]c(=O)[nH]c3c2)cc1	i	i	i	x	i	i	x	x	x
CCOc1cc(-c2c(C#N)c(N)nc3c2CCc2ccccc2-3)ccc1O	i	i	i	0.439	i	i	x	x	x
Nc1c(N(CCC2=CCCCC2)C(=O)C2CC2)c(=O)[nH]c(=O)n1Cc1ccccc1	i	i	i	x	i	i	x	x	x
Cc1nc(-c2ccc(NC(=O)C3CC3)cc2)cs1	i	i	i	x	i	i	x	x	x
COc1cccc(NC(=O)CN(C)C(=O)c2cc(-c3ccccc3)nc3ccccc23)c1	i	i	i	x	i	i	x	x	x
O=C1c2[nH]nc(-c3ccccc3O)c2C(c2ccccc2F)N1Cc1ccco1 (configuration not stated)	i	i	i	x	16.3*	i	34.0%*	40.5%*	i
O=C1NN(c2cccc(Br)c2)C(=O)/C1=C\c1ccccc1	i	i	i	x	18.3*	i	16.5%*	32.0%*	14.0%*
SMILES	RGS4 pot	MrgX1 PAM	MrgX1 antag	KCC2 mod	RGS4 inh	MrgX1 agonist	RGS4 inh valid	RGS4 uninduced	RGS4 inh ctr2
Cc1[nH]n(C(N)=S)c(=O)c1C(c1ccccc1)C(C#N)C#N (configuration not stated)	i	i	i	0.193	i	i	x	x	x
O=C(CSc1c2c(nc3cc(Cl)ccc13)CCCC2)NCCCN1CCOCC1	i	i	i	0.573	i	i	x	x	x
CCc1cc(CNC(=O)c2ccc(OC3CCN(CCc4ccccc4)CC3)cc2)on1	i	i	i	x	i	i	x	x	x
O=C(/C=C/c1ccccn1)c1cc(Cl)cc(Cl)c1O	i	i	i	0.0011	15.1*	i	26.0%*	63.5%*	i
Nc1c(Cl)cc(C2=NCCn3c2c2ccc(C(F)(F)F)cc2[n+]3[O-])cc1Cl	i	i	i	x	i	i	x	x	x
Cc1ccc(C)c(S(=O)(=O)N2CCN(C(=O)Cn3cnc4c3c(=O)n(C)c(=O)n4C)CC2)c1	i	i	i	x	i	i	x	x	x
S=c1[nH]nc(-c2ccccc2)n1/N=C/C=C/c1ccco1	i	i	i	3.8	i	i	x	x	x
O=C(NCc1ccco1)c1ccc2c(=O)n(Cc3ccco3)c(SCC(=O)N3CCCC3)nc2c1	x	i	i	-1.05	x	i	x	x	x
Cc1cc(-c2csc(Nc3ccccn3)n2)ccc1F	i	i	i	x	5.41*	i	16.5%*	i	i
CCOCCCNC(=O)CN1C(=O)COc2ccc(S(=O)(=O)N3CCC(C)CC3)cc21	i	i	i	x	i	i	i	i	i
O=C(O)CSc1ncnc2sc(-c3ccccc3)cc12	i	i	i	2.88	i	i	x	x	x
CC(C)(C)C1CC=C2C(C#N)=C(N)C(C#N)(C#N)C(c3cccs3)C2C1 (configuration not stated)	i	i	i	0.506	i	i	x	x	x
COc1cc(C(C[N+](=O)[O-])c2c(N)n(C)c(=O)n(C)c2=O)ccc1O (configuration not stated)	i	i	i	-0.796	5.25*	i	19.5%*	i	8.0%*
O=C(CSc1ncn[nH]1)N1N=C2/C(=C/c3ccccc3)CCCC2C1c1ccccc1 (configuration not stated)	i	i	i	1.68	5.13*	i	10.0%*	i	i

Bioassay records as filed in PubChem.
